In the RNAGym collection of RNA variant scans (doi:10.1126/science.aae0568):
Variants at the floor of the assay were thinned out.

B1: tRNA (parent)
chain: GUUCCGUUGGCGUAAUGGUAACGCGUCUCCCUCCUAAGGAGAAGACUGCGGGUUCGAGUCCCGUACGGAACG

Variants of: B1
Experiment: yeast fitness relative to wild type (ratio to wild type); higher = fitter; tRNA-Arg(CCU), competitive growth, 37 C, YPD
Method in brief: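 A pool of Saccharomyces cerevisiae strains, each with a tRNA-Arg(CCU) gene variant at the native genomic locus, was competed in YPD at 37°C for 24 hours across six parallel replicates. The variants had been chemically synthesised at a 3% per-site mutation rate over 69 sites, and gene amplicons before and after competition were read by 100-nucleotide paired-end sequencing. Darwinian fitness relative to wild type rested on changes in genotype frequencies. Genotypes required ≥ 100 starting reads, and estimates < 0.5 were set to 0.5.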

| Variant | yeast fitness |
| --- | --- |
| GUUCCGUUGGCGUAAUGGUAAGGCGUCUCCCUCGUAAGGCGAAGACUGCGGGUUCGAGUCCCGUACGGUACG [C22G C34G A40C A69U] | 0.769 |
| GUUCCGUUGGCGUAAUGGUAAGGCGUCUCUCUCUUAAGGAGAGGACUGCGGGUUCGAGUCCCGUACGGAACG [C22G C30U C34U A43G] | ≤ 0.5 |
| GUUCCGUUGGCGUAAUGGUAAGGCGUCUCACUCCUAAGGAGAAGACAGCGGGUUCGAGUCCCGUACGGAACG [C22G C30A U47A] | ≤ 0.5 |
| GUUCCGUUGGCGUAAUGGUAAGGCGUCUCCGUCCUAAGGAGAAGACUGCGGGUUCGUGUCCCGUACGGAACG [C22G C31G A57U] | ≤ 0.5 |
| GUUCCGUUGGCGUAAUGGUAAGGCGUCUGCCUCCUAAGGAGAAGACUGCGGGUUCGAGUCCCGUACGGUACG [C22G C29G A69U] | 0.626 |
| GUUCCGUUGGCGUAAUGGUAAGGCGUCUCCGUCCUAAGGAGAAGACUGCGGGUUCGAGUCCCGUAUGGCACG [C22G C31G C66U A69C] | 0.528 |
| GUUCCGUUGGCGUAAUGGUAAGGCGUCUCCGUCCUAAGGAGAAGACUGCGGGUUCGACUCCCGUACCGAACG [C22G C31G G58C G67C] | ≤ 0.5 |
| GUUCCGUUGGCGUAAUGGUAAGGCGUGUCCGUCCUAAGGAGAAGACUGCGGGUUCGAGUCGCGUACGGAACG [C22G C27G C31G C61G] | 0.575 |
| GUUCCGUUGGCGUAAUGGUAAGGCGUCUCCCUCAUAAGGAAAAGACUGCGGGUUCGAGUCCCGUACGGAACG [C22G C34A G41A] | ≤ 0.5 |
| GUUCCGUUGGCGUAAUGGUAAGGCGUCUCGCUCCUAAGGAGAAGACCGCGGGUUCGAGUCCCGUACGGAACG [C22G C30G U47C] | ≤ 0.5 |
| GUUCCGUUGGCGUAAUGGUAAGGCGUGUCCCUCCUAAGGAGAAGACUGCGGGUUCGAGCCCUGCACGUAACG [C22G C27G U59C C62U U64C G68U] | ≤ 0.5 |
| GUUCCGUUGGCGUAAUGGUAAGGCGUCUCACUCCUAAGGAGAAGACUGCGGGUUCGAGUCCCGUACGGAACG [C22G C30A] | 0.65 |
| GUUCCGUUGGCGUAAUGGUAAGGCGUCUCUCUCCUAAGGAGAAGACUGCGGGUUCGAGUCCCGUACGGAACG [C22G C30U] | 0.817 |
| GUUCCGUUGGCGUAAUGGUAAGGCGUCUCGCUCCUAAGGAGAAGACUGCGGGUUCGAGUCCCGUACGGAACG [C22G C30G] | 0.591 |
| GUUCCGUUGGCGUAAUGGUAAGGCGUCUUCCUCCUAUGGAGAAGACUGCGGGUUCGAGUCCCGUACGGAACG [C22G C29U A37U] | 0.589 |
| GUUCCGUUGGCGUAAUGGUAAGGCGUGUCCCUCCUAAGAAGAAGACUGCGGGUUCGAGUCCCGCACGGAACG [C22G C27G G39A U64C] | 0.604 |
| GUUCCGUUGGCGUAAUGGUAAGGCGUCUCCGUCCUAAGGAGAAGACUGCGGGUUCGAGUCACGUACGGAACG [C22G C31G C61A] | ≤ 0.5 |
| GUUCCGUUGGCGUAAUGGUAAGGCGUCUCCCUCAUAAGGCGAAGUCUGCGGGUUCGAGUCCCGUACGGAACG [C22G C34A A40C A45U] | 0.665 |
| GUUCCGUUGGCGUAAUGGUAAGGCGUCUACCUCCUAAGGAGCAGACUGCGGGUUCGAGUCCCGUACGGAACG [C22G C29A A42C] | 0.542 |

| Variant | yeast fitness |
| --- | --- |
| GUUCCGUUGGCGUAAUGGUAAGGCGUGUCCGUCCUAAGGAGAAGACUGCGGGUUCGAGUCGCGUACGGCACG [C22G C27G C31G C61G A69C] | ≤ 0.5 |
| GUUCCGUUGGCGUAAUGGUAAGGCGUCUCCAUCCUAAGGAGAAGUCUGCGGGUUCGAGUCCCGUACGGAACG [C22G C31A A45U] | 0.621 |
| GUUCCGUUGGCGUAAUGGUAAGGCGUCUCCUUCCUAAGGAGAAGACUGCGGGUUCGAGUCCCGUGCGGAACG [C22G C31U A65G] | 0.867 |
| GUUCCGUUGGCGUAAUGGUAAGGCGUCUCGCUCCUAAGGAGAAGACUGCGGGUUCGAGGCCCGUACGGAACG [C22G C30G U59G] | ≤ 0.5 |
| GUUCCGUUGGCGUAAUGGUAAGGCGUCUCCGUCCUAAGGAGAAGACUGCGGGUUCGAGUCCCGUACGGAACG [C22G C31G] | 0.745 |
| GUUCCGUUGGCGUAAUGGUAAGGCGUCUCCUUCCUAAGGAGAAGACUGCGGGUUCGAGUCCCGUACGGAACG [C22G C31U] | 1 |
| GUUCCGUUGGCGUAAUGGUAAGGCGUCUCCAUCCUAAGGAGAAGACUGCGGGUUCGAGUCCCGUACGGAACG [C22G C31A] | 0.78 |
| GUUCCGUUGGCGUAAUGGUAAGGCGUCUGCCUCCUAAGGAGAAGACUGCGCGUUCGAGUCCCGUACGGAACG [C22G C29G G51C] | ≤ 0.5 |
| GUUCCGUUGGCGUAAUGGUAAGGCGUCUGCCUCCUAAGGAGAAGACUGCGAGUUCGAGUCCCGUACGGAACG [C22G C29G G51A] | 0.536 |
| GUUCCGUUGGCGUAAUGGUAAGGCGUCUCCCUCAUAAGGAGAAGACUGCGGGUUCCAGUCCCGUACGGAACG [C22G C34A G56C] | ≤ 0.5 |
| GUUCCGUUGGCGUAAUGGUAAGGCGUCUACCUCCUAAGGAGACGACUGCGGGUUCGAGUGCCGUACGGAACG [C22G C29A A43C C60G] | ≤ 0.5 |
| GUUCCGUUGGCGUAAUGGUAAGGCGUUUCCCUCCUAAGGAGAAGACUGCGGGUUCGAGUCCCGUACGGAACG [C22G C27U] | 0.884 |
| GUUCCGUUGGCGUAAUGGUAAGGCGUCUCCAUCCUAAGGAGAGGACUGCGGGUUCGAGUCCCGUACGGAACG [C22G C31A A43G] | ≤ 0.5 |
| GUUCCGUUGGCGUAAUGGUAAGGCGUGUCCCUUCUAAGGAAAAGACUGCGGGUUCGAGUCCCGUACGGAACG [C22G C27G C33U G41A] | 0.631 |
| GUUCCGUUGGCGUAAUGGUAAGGCGUCUCCUUCCUAAGGAGAAGACUGCGGGUUCAAGUCCCGUACGGAACG [C22G C31U G56A] | 1.16 |
| GUUCCGUUGGCGUAAUGGUAAGGCGUGUCCGUCCUAAGGAAAAGACUGCGGGUUCGAGUCGCGUACGGUACG [C22G C27G C31G G41A C61G A69U] | ≤ 0.5 |
| GUUCCGUUGGCGUAAUGGUAAGGCGUCUGCCUCCUAAGGAGAAGAUUGCGGGUUCGAGUCCCGUACGGAUCG [C22G C29G C46U A70U] | 0.592 |
| GUUCCGUUGGCGUAAUGGUAAGGCGUCUCACUCCUAAGGAGAAGACUGCGAGUUCGAGUCCCGUACGGAACG [C22G C30A G51A] | ≤ 0.5 |
